Among the data in ChEMBL document CHEMBL1122292, “Aza analogues of lucanthone: synthesis and antitumor and bactericidal properties” (J Med Chem, 1983) are Antibiotic activity values, retold here.

Holding throughout (assay type): functional, organism-based
One assay relates to Bacillus subtilis. In words: In vitro antibiotic activity against Bacillus subtilis ATCC 6633 at 1.8E-8 mol dose; - symbol indicates negative result. In a few lines: (§1)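 Compounds were dissolved in ethyl alcohol at 3–5 × 10⁻⁶ mol/mL. Aliquots of 5, 10 or 20 μL were applied to 6-mm filter disks and dried under a light nitrogen stream. The disks were laid on an agar overlay inoculated with the test organism and incubated at 37 °C for 24 h. Inhibition-zone diameters were then measured.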

Assay [1] deals with Candida albicans. The experiment in a line: In vitro antibiotic activity against Candida albicans at 1.8E-8 mol dose; - symbol indicates negative result. In a few lines: as §1
For assay [2], the system named is Candida albicans. In words: In vitro antibiotic activity against Candida albicans at 3.6E-8 mol dose; - symbol indicates negative result. In a few lines: as §1
The subject of another assay is Escherichia coli. The experiment in a line: In vitro antibiotic activity against Escherichia coli ATCC 10536 at 7.2E-8 mol dose; ++ symbol indicates slight constraint, transient positive result. In a few lines:
as §1

In assay [3] the test system is Staphylococcus aureus. In words: In vitro antibiotic activity against Staphylococcus aureus ATCC 6358P at 1.8E-8 mol dose; +/- symbol indicates slightly positive result. The procedure, abridged: as §1
For assay [4], the system named is Staphylococcus aureus. In words: In vitro antibiotic activity against Staphylococcus aureus ATCC 6358P at 3.6E-8 mol dose; +/- symbol indicates slightly positive result. The procedure, abridged: as §1
Assay [5] deals with Staphylococcus aureus. The experiment in a line: In vitro antibiotic activity against Staphylococcus aureus ATCC 6358P at 7.2E-8 mol dose; +/- symbol indicates slightly positive result. The procedure, abridged:
as §1

Assay [6] relates to Candida albicans. The experiment in a line: In vitro antibiotic activity against Candida albicans at 7.2E-8 mol dose; - symbol indicates negative result. The procedure, abridged:
as §1

As for `CCN(CC)CCCNc1nc(C)cc2nc3ccccc3c(O)c12`, the Antibiotic activity entry in the assay on Bacillus subtilis is “Negative result”; in the assay with Candida albicans [1], “Negative result”; in the assay with Candida albicans [2], “Negative result”; in the assay with Escherichia coli, “slight constraint, transient positive result”; in the assay with Staphylococcus aureus [3] it was “+/-”; with Staphylococcus aureus [4] it was “+/-”. Besides, the Antibiotic activity result was “+/-” with Staphylococcus aureus [5] and “Negative result” in the assay on Candida albicans [6].
